Results on two compounds are retold here after ChEMBL document CHEMBL3627667, “Novel halogenated 3-deazapurine, 7-deazapurine and alkylated 9-deazapurine derivatives of L-ascorbic or imino-L-ascorbic acid: Synthesis, antitumour and antiviral activity evaluations” (Eur J Med Chem, 2015).

The test system of series [1] is HeLa. Description: Antiproliferative activity against human HeLa cells incubated for 72 hrs by MTT assay. The class given is functional, cell-based. The note with it: Homo sapiens, HeLa, 72 h. A digest of the protocol:
(§1)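 Cells seeded at 5000 per well on day 0. Test agents added in five 10-fold dilutions (0.01–100 μM) for a further 72 h, with DMSO ≤0.1% as solvent control. Growth was read by MTT and absorbance converted to percentage growth against untreated cells on the same plate. IC50 came from linear regression on dose–response curves. Quadruplicate points, three independent experiments.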

The next series has as its system SW-620. Description: Antiproliferative activity against human SW620 cells incubated for 72 hrs by MTT assay. To be noted: Homo sapiens, SW-620, 72 h. It counts as functional, cell-based. A digest of the protocol:
as §1
A general note: Formazan colour is commonly taken as a measure of viable cells.

Series [2] is described as follows: Antiproliferative activity against human MIAPaCa2 cells incubated for 72 hrs by MTT assay. The note with it: Homo sapiens, MIA PaCa-2, 72 h. The class given is functional, cell-based, MIA PaCa-2. In outline: as §1
The next series has as its system HepG2. Description: Antiproliferative activity against human HepG2 cells incubated for 72 hrs by MTT assay. It counts as functional, cell-based. To be noted: Homo sapiens, HepG2, 72 h. A digest of the protocol:
as §1

Series [3] can be described thus: Cytotoxicity against human HEL cells assessed as alteration in cell morphology incubated for 3 days by microscopy. It counts as cell-based. In outline: (§2)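 MCC is the compound concentration causing a microscopically visible alteration of cell morphology in the cultures used for the antiviral assays.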
The next series concerns HEL. Description: Cytotoxicity against human HEL cells assessed as cell growth reduction incubated for 3 days. It counts as cell-based. The note with it: 72 h. In outline: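 HEL cells were seeded at 5 × 10^3 per well and allowed to proliferate for 24 h before compound-containing medium was added. After 3 days at 37 °C, cells were counted with a Coulter counter. CC50 (50% reduction of proliferation versus untreated controls) was estimated from graphic plots.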

The subject of series [4] is Human betaherpesvirus 5. The series can be described thus: Antiviral activity against Human cytomegalovirus AD169 expressed in HEL cells assessed as reduction in plaque formation incubated for 7 days by Giemsa stain based microscopy. The class given is functional, organism-based. The note with it: Human betaherpesvirus 5, AD169, HEL, 168 h. In outline: (§3)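 Confluent HEL fibroblasts were infected at 100 PFU per well. After 2 h, residual virus was removed and compound-containing medium added, in duplicate. After 7 days at 37 °C, cells were ethanol-fixed, Giemsa-stained and examined microscopically. EC50 was read from graphic plots of % cytopathogenicity versus concentration.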

Series [5] has as its system Human betaherpesvirus 5. Description: Antiviral activity against Human cytomegalovirus Davis expressed in HEL cells assessed as reduction in plaque formation incubated for 7 days by Giemsa stain based microscopy. The note with it: Human betaherpesvirus 5, Davis, 168 h. The class given is functional, organism-based. In outline:
as §3

Series [6] is described as follows: Cytotoxicity against African green monkey Vero cells assessed as alteration in cell morphology by microscopy. The class given is cell-based. The note with it: chlorocebus sabaeus. A digest of the protocol: as §2
The next series deals with Human respirovirus 3. The series can be described thus: Antiviral activity against Parainfluenza virus 3 expressed in African green monkey Vero cells assessed as reduction in cytopathogenicity. It counts as functional, organism-based. To be noted: Human respirovirus 3, Vero. A digest of the protocol:
(§4)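 Confluent Vero monolayers were inoculated with 100 CCID50 of virus in the presence of 5-fold serial compound dilutions. Cytopathicity was scored once it was complete in untreated infected controls. EC50 is the concentration giving 50% reduction of virus-induced cytopathogenicity.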
On the technique in general: Damage to the host cells serves as the signal in cytopathic effect assays.

Series [7] deals with Mammalian orthoreovirus 1. Description: Antiviral activity against Reovirus 1 expressed in African green monkey Vero cells assessed as reduction in cytopathogenicity. The note with it: Mammalian orthoreovirus 1, Vero. The class given is functional, cell-based. A digest of the protocol: as §4
The subject of the next series is Sindbis virus. The series can be described thus: Antiviral activity against Sindbis virus expressed in African green monkey Vero cells assessed as reduction in cytopathogenicity. It counts as functional, organism-based. A digest of the protocol: as §4
The subject of the next series is Coxsackievirus B4. Description: Antiviral activity against Coxsackievirus B4 expressed in African green monkey Vero cells assessed as reduction in cytopathogenicity. The class given is functional, organism-based. To be noted: Enterovirus B. A digest of the protocol:
as §4

A further series deals with Punta Toro virus. The series can be described thus: Antiviral activity against Punta Toro virus expressed in African green monkey Vero cells assessed as reduction in cytopathogenicity. The class given is functional, organism-based. A digest of the protocol: as §4
Series [8] can be described thus: Cytotoxicity against CRFK cells assessed as cell growth reduction incubated for 3 days. The note with it: cat, 72 h. It counts as cell-based, Felis catus.
The test system of series [9] is HeLa. Description: Cytotoxicity against human HeLa cells assessed as cell growth reduction incubated for 3 days. The class given is cell-based. The note with it: 72 h.
Series [10] is described as follows: Antiproliferative activity against mouse L1210/0 cells incubated for 72 hrs by MTT assay. It counts as functional, cell-based. To be noted: Mus musculus, L1210/0, 72 h. In outline:
as §1

Series [11] in a line: Antiproliferative activity against human CEM/0 cells incubated for 72 hrs by MTT assay. It counts as functional, cell-based, CCRF-CEM. The note with it: Homo sapiens, CCRF-CEM, 72 h. In outline:
as §1

Another series deals with CFPAC-1. The series can be described thus: Antiproliferative activity against human CFPAC-1 cells incubated for 72 hrs by MTT assay. The class given is functional, cell-based. To be noted: CFPAC-1, 72 h. A digest of the protocol: as §1

The IC50 is the concentration that inhibits the measured activity by half. As a reminder, the CC50 is the concentration at which the toxic effect on the cells reaches its halfway point. One may read the EC50 as the concentration needed to bring the measured effect to its halfway point. In the case of `O=C1O/C(=C\Cn2cnc3c(Cl)c(F)nc(F)c32)C(OCc2ccccc2)=C1OCc1ccccc1` (mixture of isomers), the IC50 is above 100 µM with HeLa [1], 50 µM in the series with SW-620, above 100 µM in series [2] and above 100 µM in the series with HepG2. Moreover, the MCC at 72 h in series [3] is at least 100 µM. In addition, the CC50 in the series with HEL was above 100 µM. The EC50 is 8.94 µM in the series with Human betaherpesvirus 5 [4]; 8.94 µM in the series with Human betaherpesvirus 5 [5]; above 20 µM in the series with Human respirovirus 3; above 20 µM in [7]; above 20 µM in the series with Sindbis virus; above 20 µM in the series with Coxsackievirus B4. The EC50 in the series on Punta Toro virus amounted to 12 µM. For the same compound, in [6], the MCC turned out to be 20 µM. The Activity result (in series [8]; in the series on HeLa [9]) was “Non-toxic” in each case.

Consider `O=C1O/C(=C\Cn2cnc3ncc(Br)c-3c2)C(OCc2ccccc2)=C1OCc1ccccc1` (mixture of isomers), for which the IC50 is 17 µM in the series on HeLa [1]; above 100 µM in the series with SW-620; 15 µM in series [10]; 12 µM in series [11]; above 100 µM in series [2]; above 100 µM in the series with HepG2. In the series with CFPAC-1, this compound had an IC50 above 100 µM.
